In ChEMBL document CHEMBL4706701, “Synthesis and biological activity of selenopsammaplin A and its analogues as antitumor agents with DOT1L inhibitory activity” (Bioorg Med Chem, 2021):
Activity calls are given as the source filed them. The rule behind the calls is not given here.

Assays:
[1] = tested on: MDA-MB-231; assay: Down regulation of CDH2 mRNA expression in human MDA-MB-231 cells at 50 to 200 nM measured after 24 hrs by RT-PCR analysis; assay type: functional, cell-based; details: dose 50-200 nM
[2] = Selectivity ratio of IC50 for human MCF-10A cells to IC50 for human SNU-638 cells
Outline: (§1)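 Cytotoxicity by SRB assay: cells seeded in 96-well plates and treated with compounds; fixed, stained with 0.4% SRB in 1% acetic acid, dye dissolved in 10 mM Tris (pH 10.0), absorbance read at 515 nm. IC50 by non-linear regression, means of at least three experiments; ratio of MCF10A IC50 to cancer-line IC50.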

[3] = tested on: MDA-MB-231; assay: Antimetastatic activity against human MDA-MB-231 cells xenografted in BALB/c nu mouse assessed as down regulation of H3K79me2 expression in tumor tissue at 5 to 15 mg/kg, ip administered thrice per week for 38 days measured 1 week post last dose by H and E staining based immunohistochemical analysis; assay type: functional, organism-based; details: dose 5-15 mg/kg, time 45.0 day
Outline: (§2)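 Tumors and lungs from orthotopic MDA-MB-231/Luc nude mice (ip dosing three times weekly, 38 days) fixed in 4% PFA, paraffin-embedded, sectioned, antigen-retrieved. Lungs H&E-stained for metastatic cells; tumor sections immunostained for Ki67, H3K79me2, E-cadherin, vimentin with HRP detection, hematoxylin counterstain, imaged at 200×.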

[4] = Selectivity ratio of IC50 for human MCF-10A cells to IC50 for human A549 cells; assay type: toxicity; details: MCF-10A cells versus A549 cells, read-out: Ratio IC50
[5] = tested on: MDA-MB-231; assay: Antimetastatic activity against human MDA-MB-231 cells xenografted in BALB/c nu mouse assessed as reduction in luciferase signal in tumor site at 5 to 15 mg/kg, ip administered thrice per week for 38 days measured 1 week post last dose by luciferase based imaging analysis; assay type: functional, organism-based; details: dose 5-15 mg/kg, time 45.0 day
Outline: (§3)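 Orthotopic luciferase-expressing MDA-MB-231 model in female BALB/c-nu mice, ip dosing in EtOH/Cremophor/saline (5:5:90) three times weekly for 38 days. One week later anesthetized mice imaged by IVIS 15 min after D-luciferin (150 mg/kg in PBS); lungs and other organs then excised and imaged ex vivo.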

[6] = tested on: MDA-MB-231; assay: Cytotoxicity against human MDA-MB-231 cells assessed as reduction in cell viability by SRB assay; assay type: functional, cell-based
Outline: (§4)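 Cells seeded in 96-well plates and exposed to compounds for the stated times. Zero-day controls were incubated 30 min. Cells were fixed and stained with 0.4% SRB in 1% acetic acid, and bound dye was dissolved in 10 mM Tris (pH 10.0). A515 was read, and IC50 was calculated by non-linear regression.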

[7] = Selectivity ratio of IC50 for human MCF-10A cells to IC50 for human HCT-116 cells; assay type: toxicity; details: MCF-10A cells versus HCT-116 cells, read-out: Ratio IC50
[8] = biological target: Histone-lysine N-methyltransferase, H3 lysine-79 specific (Homo sapiens) (UniProt Q8TEK3); assay: Inhibition of human N-terminal GST-tagged DOT1L (2 to 416 residues) expressed in Escherichia coli at 200 nM using DOT1L substrate measured after 2 hrs in presence of SAM by ELISA
Sequence of Histone-lysine N-methyltransferase, H3 lysine-79 specific (Homo sapiens) (Q8TEK3 whole entry, looked up, the tested form may be a part): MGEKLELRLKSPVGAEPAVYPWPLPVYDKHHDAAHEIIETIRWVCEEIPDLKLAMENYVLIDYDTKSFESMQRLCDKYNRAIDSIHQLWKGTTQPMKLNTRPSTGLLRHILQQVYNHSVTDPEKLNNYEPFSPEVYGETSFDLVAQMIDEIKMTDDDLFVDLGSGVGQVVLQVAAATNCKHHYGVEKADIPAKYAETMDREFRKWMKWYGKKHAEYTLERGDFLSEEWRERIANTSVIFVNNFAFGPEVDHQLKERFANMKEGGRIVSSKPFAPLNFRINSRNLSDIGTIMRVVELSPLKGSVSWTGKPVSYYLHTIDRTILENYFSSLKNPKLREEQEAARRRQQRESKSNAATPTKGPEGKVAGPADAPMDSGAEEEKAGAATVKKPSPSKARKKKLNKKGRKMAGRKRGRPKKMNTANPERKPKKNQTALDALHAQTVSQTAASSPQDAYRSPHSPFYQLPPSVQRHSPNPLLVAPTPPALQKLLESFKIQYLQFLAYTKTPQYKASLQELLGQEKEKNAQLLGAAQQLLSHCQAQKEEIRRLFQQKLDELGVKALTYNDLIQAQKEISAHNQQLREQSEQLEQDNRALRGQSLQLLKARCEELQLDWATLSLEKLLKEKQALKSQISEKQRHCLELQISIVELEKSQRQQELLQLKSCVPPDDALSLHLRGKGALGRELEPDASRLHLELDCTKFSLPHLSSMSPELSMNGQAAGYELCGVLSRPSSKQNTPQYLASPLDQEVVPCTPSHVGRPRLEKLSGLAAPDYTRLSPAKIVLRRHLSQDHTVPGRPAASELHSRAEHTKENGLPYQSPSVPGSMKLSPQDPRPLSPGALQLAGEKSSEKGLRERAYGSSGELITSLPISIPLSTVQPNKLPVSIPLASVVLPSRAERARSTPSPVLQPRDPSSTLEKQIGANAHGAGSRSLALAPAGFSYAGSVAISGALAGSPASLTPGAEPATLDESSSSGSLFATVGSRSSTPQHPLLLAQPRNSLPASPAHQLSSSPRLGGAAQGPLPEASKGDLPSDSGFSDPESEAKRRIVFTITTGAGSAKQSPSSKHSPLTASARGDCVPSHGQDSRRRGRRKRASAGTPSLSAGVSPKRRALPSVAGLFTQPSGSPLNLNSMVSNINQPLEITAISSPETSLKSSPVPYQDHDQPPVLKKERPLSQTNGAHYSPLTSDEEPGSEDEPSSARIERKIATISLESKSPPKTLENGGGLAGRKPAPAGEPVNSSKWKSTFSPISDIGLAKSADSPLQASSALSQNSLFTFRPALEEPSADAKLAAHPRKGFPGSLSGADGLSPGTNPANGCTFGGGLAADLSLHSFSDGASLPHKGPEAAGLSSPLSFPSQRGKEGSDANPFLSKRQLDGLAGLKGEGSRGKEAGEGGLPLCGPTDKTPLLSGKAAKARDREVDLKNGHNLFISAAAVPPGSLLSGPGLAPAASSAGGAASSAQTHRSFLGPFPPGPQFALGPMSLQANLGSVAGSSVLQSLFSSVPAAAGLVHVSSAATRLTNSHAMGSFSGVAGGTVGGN
Outline: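 Cell-free DOT1L enzyme activity assay using 500 ng DOT1L per well. Compound was incubated 2 h before read-out. EPZ-5676 (100 nM) was the positive control. Mean ± SD (n = 3), representative of three separate experiments.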

[9] = tested on: MDA-MB-231; assay: Up regulation of CDH1 expression in human MDA-MB-231 cells at 50 to 200 nM measured after 48 hrs by Western blot analysis; assay type: functional, cell-based; details: dose 50-200 nM
Outline: (§5)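 MDA-MB-231 cells exposed to compound for 48 h; lysates in 2× SDS sample buffer with orthovanadate and NaF, protein by BCA. 5–20 μg resolved on 8–15% SDS-PAGE, PVDF, BSA block, probed for E-cadherin, N-cadherin, ZEB1, vimentin; ECL detection, β-actin internal control, band densitometry. Mean ± SD (n = 3), three experiments.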

[10] = tested on: MDA-MB-231; assay: Antimetastatic activity against human MDA-MB-231 cells xenografted in BALB/c nu mouse assessed as up regulation of E-cadherin expression in tumor tissue at 5 to 15 mg/kg, ip administered thrice per week for 38 days measured 1 week post last dose by H and E staining based immunohistochemical analysis; assay type: functional, organism-based; details: dose 5-15 mg/kg, time 45.0 day; outline: as §2
[11] = tested on: SNU-638; assay: Cytotoxicity against human SNU-638 cells assessed as reduction in cell viability by SRB assay; assay type: functional, cell-based; outline: as §4
[12] = tested on: SK-HEP1; assay: Cytotoxicity against human SK-HEP1 cells assessed as reduction in cell viability by SRB assay; assay type: functional, cell-based; outline: as §4
[13] = tested on: MDA-MB-231; assay: Antitumor activity against human MDA-MB-231 cells xenografted in ip dosed BALB/c nu mouse assessed as down regulation of H3K79me2 expression in tumor tissue administered thrice per week for 38 days measured 1 week post last dose by Western blot analysis; assay type: functional, organism-based; details: dose 5-15 mg/kg, time 45.0 day
Outline: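 Frozen tumor portions from the orthotopic MDA-MB-231 nude mouse study homogenized in complete lysis buffer; protein by Bradford assay. Western blotting for H3K79me2, E-cadherin and vimentin, β-actin internal control, band intensities semi-quantified; three separate experiments.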

[14] = tested on: MDA-MB-231; assay: Down regulation of ZEB1 mRNA expression in human MDA-MB-231 cells at 50 to 200 nM measured after 24 hrs by RT-PCR analysis; assay type: functional, cell-based; details: dose 50-200 nM
[15] = tested on: MDA-MB-231; assay: Down regulation of CDH2 expression in human MDA-MB-231 cells at 50 to 200 nM measured after 48 hrs by Western blot analysis; assay type: functional, cell-based; details: dose 50-200 nM; outline: as §5
[16] = tested on: MDA-MB-231; assay: Down regulation of VIM expression in human MDA-MB-231 cells at 50 to 200 nM measured after 48 hrs by Western blot analysis; assay type: functional, cell-based; details: dose 50-200 nM; outline: as §5
[17] = tested on: MDA-MB-231; assay: Antitumor activity against human MDA-MB-231 cells xenografted in BALB/c nu mouse assessed as reduction in tumor weight at 5 to 15 mg/kg, ip administered thrice per week for 38 days measured 1 week post last dose; assay type: functional, organism-based; details: dose 5-15 mg/kg, time 45.0 day
Outline: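 Female BALB/c-nu mice (5–6 wk) given 1 × 10⁷ luciferase-expressing MDA-MB-231 cells in 50:50 DMEM/Matrigel into the fourth fat pad; randomized after 10 days (six per group). Dosed ip in EtOH/Cremophor/saline (5:5:90) three times weekly for 38 days. Tumor L, W, H measured by caliper, volume = LWH/2; body weight weekly; tumors excised and weighed at termination.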

[18] = tested on: MDA-MB-231; assay: Antimetastatic activity against human MDA-MB-231 cells xenografted in BALB/c nu mouse assessed as reduction in luciferase signal in lung tissue at 5 to 15 mg/kg, ip administered thrice per week for 38 days measured 1 week post last dose by luciferase based imaging analysis; assay type: functional, organism-based; details: dose 5-15 mg/kg, time 45.0 day; outline: as §3
[19] = tested on: MCF-10A; assay: Cytotoxicity against human MCF-10A cells assessed as reduction in cell viability by SRB assay; assay type: cell-based; outline: as §4
[20] = Selectivity ratio of IC50 for human MCF-10A cells to IC50 for human SK-HEP1 cells; outline: as §1
[21] = Toxicity in human MDA-MB-231 cells xenografted BALB/c nu mouse at 5 to 15 mg/kg, ip administered thrice per week for 38 days; assay type: organism-based; details: in vivo, 912 h, dose 5-15 mg/kg, time 38 day
Outline: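 Female BALB/c-nu mice, 5–6 weeks old, received 1 × 10⁷ luciferase-expressing MDA-MB-231 cells in 50:50 DMEM/Matrigel into the fourth fat pad. At day 10, mice were randomized into groups of six. Dosing was i.p. three times weekly for 38 days, in vehicle EtOH/Cremophor/saline 5:5:90. Body weight was recorded weekly, and toxicity was judged by lethality and weight loss.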

O=C(NCC[Se][Se]CCNC(=O)/C(Cc1ccccc1)=N/O)/C(Cc1ccccc1)=N/O
Activity [1]: Active
Ratio IC50 [2]: >100
Activity [3]: Active
selectivity ratio [4]: > 100
Activity [5]: Active
IC50 [6]: 0.06 µM
selectivity ratio [7]: > 100
inhibition [8]: Active
Activity [9]: Active
Activity [10]: Active
IC50 [11]: 0.05 µM
IC50 [12]: 0.12 µM
Activity [13]: Dose-dependent effect
Activity [14]: Active
Activity [15]: Active
Activity [16]: Active
Activity [17]: Active
Activity [18]: Active
IC50 [19]: 18.1 µM
Ratio IC50 [20]: >100
Activity [21]: Non-Toxic
